Active and inactive are the calls of the source. No cut-off for these calls is given here.
Experiments:
[1] = system: Human immunodeficiency virus 2; test: Inhibition of HIV2(NIH-Z) isolate; assay type: functional, organism-based
Summary of the method: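 HeLa-JC53-LTR-Luci cells (HIV-1 LTR-driven luciferase) infected with HIV-2 at MOI 0.03, with 1:4 serial compound dilutions (final DMSO 0.2%, 2% FBS medium). Incubated 48 h at 37°C in 5% CO2. Luciferase chemiluminescence read-out.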

[2] = Cmax in dog at 20 mg/kg, po; assay type: ADME, organism-based, Canis lupus familiaris; set-up: dose 20 mg/kg, route oral; settings: in vivo
[3] = system: Human immunodeficiency virus 1; test: Antiviral activity against HIV1 isolate with RT V106I mutation in Hela-JC-53 cells; assay type: functional
[4] = system: Human immunodeficiency virus 1; test: Antiviral activity against HIV1 isolate with RT K101E mutant; assay type: functional, organism-based
Summary of the method: (§1)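 VSV-G-pseudotyped pNL4-3.Luc.R−E− molecular clones carrying the RT mutations, single-round infection of HeLa-JC53 cells (15,000/well) at MOI 0.03. Compounds serially diluted 1:4 in DMSO then in phenol red-free DMEM with 2% FBS, final DMSO 0.2%. Incubated 48 h at 37°C, 5% CO2. Luciferase read-out by chemiluminescence gives the EC50. Fold change is relative to wt virus, mean of two tests.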

[5] = system: Human immunodeficiency virus 1; test: Antiviral activity against HIV1 isolate with RT T369I mutation in Hela-JC-53 cells; assay type: functional
[6] = system: Human immunodeficiency virus 1; test: Antiviral activity against HIV1 isolate V106I-Y188L mutant; assay type: functional, organism-based
[7] = system: Human immunodeficiency virus 1; test: Antiviral activity against wild type HIV1 NL4-3 in Hela-JC53 cells after 48 hrs; assay type: functional, organism-based; settings: Human immunodeficiency virus 1, NL4-3, Hela-JC53, 48 h
Summary of the method: (§2)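 Single-round assay in HeLa-JC53 cells (15,000/well) using VSV-G-pseudotyped pNL4-3.Luc.R−E−-derived virus at MOI 0.03. Compounds serially diluted 1:4 in DMSO then medium (2% FBS; final DMSO 0.2%). Incubated 48 h at 37°C in 5% CO2. Luciferase chemiluminescence read-out; EC50 determined.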

[8] = system: Human immunodeficiency virus 1; test: Inhibition of wild type clade B HIV1 NL4-3; assay type: functional, organism-based; summary of the method: as §2
[9] = Cmax in dog at 10 mg/kg, iv; assay type: ADME, organism-based, Canis lupus familiaris; set-up: dose 10 mg/kg, route intravenous; settings: in vivo
[10] = system: Human immunodeficiency virus 1; test: Antiviral activity against HIV1 isolate with RT K103N mutation; assay type: functional, organism-based; summary of the method: as §1
[11] = system: Human immunodeficiency virus 1; test: Antiviral activity against HIV1 NL4-3 with Y188L mutation in Hela-JC53 cells after 48 hrs; assay type: functional, organism-based; settings: Human immunodeficiency virus 1, NL4-3, Hela-JC53, 48 h
Summary of the method: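 VSV-G-pseudotyped Y188L NL4-3.Luci.R−E− virus (MOI 0.03) infecting HeLa-JC53 cells (1.5 × 10^4) in phenol red-free DMEM with 2% FBS. Serially diluted compound was added, then heat-inactivated human serum at final 0, 5, 10, 20, 30, 40 or 50%. Cultures ran 48 h at 37°C in 5% CO2, read by Bright-Glo luciferase chemiluminescence. EC50 was taken by nonlinear regression.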

[12] = Half life in dog at 20 mg/kg, po; assay type: ADME, organism-based, Canis lupus familiaris; set-up: dose 20 mg/kg, route oral; settings: in vivo
[13] = system: Human immunodeficiency virus 1; test: Antiviral activity against HIV1 isolate with RT K103N-K101Q-P225H mutation; assay type: functional, organism-based; summary of the method: as §1
[14] = system: Human immunodeficiency virus 1; test: Inhibition of non-B HIV1 isolates (clades A, AC, C, D and F); assay type: functional, organism-based
[15] = system: Human immunodeficiency virus 1; test: Antiviral activity against wild type HIV1 NL4-3 in Hela-JC53 cells in the presence of 20% human serum after 48 hrs; assay type: functional, organism-based; settings: Human immunodeficiency virus 1, NL4-3, Hela-JC53, 48 h
Summary of the method: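 HeLa-JC53 cells (1.5 × 10^4) infected with VSV-G-pseudotyped NL4-3.Luci.R−E− reporter virus at MOI 0.03, with 1:4 serial compound dilutions. Heat-inactivated human serum added to final 0–50% on a basal 2% FBS medium. Incubated 48 h at 37°C in 5% CO2. Luciferase read-out; EC50 by nonlinear regression.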

[16] = system: Human immunodeficiency virus 1; test: Antiviral activity against HIV1 isolate with RT K103N-L100I mutation; assay type: functional, organism-based; summary of the method: as §1
[17] = AUC in dog at 10 mg/kg, iv; assay type: ADME, organism-based, Canis lupus familiaris; set-up: dose 10 mg/kg, route intravenous; settings: plasma
[18] = system: Human immunodeficiency virus 1; test: Antiviral activity against HIV1 isolate with RT 103N, 238N mutation relative to wild type; assay type: functional
Summary of the method: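 Mutant RT clones built in pNL4-3.Luc.R−E− reporter, VSV-G-pseudotyped, single-round infection of HeLa-JC53 cells (15,000/well, MOI 0.03) with 1:4 serial compound dilutions in DMEM (phenol red-free), 2% FBS, 0.2% final DMSO; 48 h at 37°C, 5% CO2; luciferase chemiluminescence read-out. Fold change in EC50 relative to wild-type virus; mean of two tests.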

SMILES | Activity [1] | Cmax [2] [ng/mL] | Fold change [3] | EC50 [4] [nM] | Fold change [5] | EC50 [6] [nM] | EC50 [7] [nM] | Activity [8] | Cmax [9] [ng/mL] | EC50 [10] [nM] | EC50 [11] [nM] | half-life [12] [h] | EC50 [13] [nM] | Activity [14] | EC50 [15] [nM] | EC50 [16] [nM] | AUC [17] [ng·h/mL] | Fold change [18]
NS(=O)(=O)c1ccc(NC(=O)CSc2nnc(Br)n2-c2ccc(C3CC3)c3ccccc23)c(Cl)c1 | inactive | 1980 | 1 | 0.26 | 1.3 | 2.27 | 0.6 | Active | 4420 | 0.09 | 3.7 | 3.36 | 0.11 | Active | 7.1 | 0.05 | 20900 | –
Cc1ccnc2c1NC(=O)c1cccnc1N2C1CC1 [NEVIRAPINE] | – | – | – | – | – | – | – | – | – | – | – | – | – | – | – | – | – | >100
